Consider three compounds from paper PMC4411251 (The Journal of General Physiology, 2015).

For test [1], the target named is T1, TRPV1-WT (Rattus norvegicus, UniProt O35433). The test is classed as cell-based. The note with it: Hill fit of dose–response, native lipids.
Test [2] has as its target T2, TRPV1-R721A (Rattus norvegicus, UniProt O35433, R721A). The test is classed as cell-based. The note with it: Hill fit of dose–response, native lipids.
For test [3], the target named is T1, TRPV1-WT. The test is classed as cell-based. The note with it: Hill fit of dose–response, 1 µM capsaicin. The method, boiled down: (§1)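 Rat TRPV1 (WT or R721A) transiently expressed in F-11 cells and used 12–48 h post-transfection. […] Bath was 130 mM NaCl, 10 mM HEPES, 0.2 mM EDTA, pH 7.4, with steps from 0 mV to ±100 mV. Vehicle-subtracted currents were Hill-fitted per patch, normalized to Imax, and pooled (mean, SEM).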

Test [4] has as its target T2, TRPV1-R721A. The test is classed as cell-based. The note with it: for Hill slope nH, phosphoinositide activation of TRPV1-R721A: Hill fit of dose–response, 1 µM capsaicin. The gist of the method: as §1
Test [5] relates to TRPV1. The note with it: ref Collins and Gordon, 2013; cited from earlier work.
Setting [6] is: R721A mutation compared with WT.

“Also recorded” adds a separate entry of the source.

T1 sequence (O35433 whole entry): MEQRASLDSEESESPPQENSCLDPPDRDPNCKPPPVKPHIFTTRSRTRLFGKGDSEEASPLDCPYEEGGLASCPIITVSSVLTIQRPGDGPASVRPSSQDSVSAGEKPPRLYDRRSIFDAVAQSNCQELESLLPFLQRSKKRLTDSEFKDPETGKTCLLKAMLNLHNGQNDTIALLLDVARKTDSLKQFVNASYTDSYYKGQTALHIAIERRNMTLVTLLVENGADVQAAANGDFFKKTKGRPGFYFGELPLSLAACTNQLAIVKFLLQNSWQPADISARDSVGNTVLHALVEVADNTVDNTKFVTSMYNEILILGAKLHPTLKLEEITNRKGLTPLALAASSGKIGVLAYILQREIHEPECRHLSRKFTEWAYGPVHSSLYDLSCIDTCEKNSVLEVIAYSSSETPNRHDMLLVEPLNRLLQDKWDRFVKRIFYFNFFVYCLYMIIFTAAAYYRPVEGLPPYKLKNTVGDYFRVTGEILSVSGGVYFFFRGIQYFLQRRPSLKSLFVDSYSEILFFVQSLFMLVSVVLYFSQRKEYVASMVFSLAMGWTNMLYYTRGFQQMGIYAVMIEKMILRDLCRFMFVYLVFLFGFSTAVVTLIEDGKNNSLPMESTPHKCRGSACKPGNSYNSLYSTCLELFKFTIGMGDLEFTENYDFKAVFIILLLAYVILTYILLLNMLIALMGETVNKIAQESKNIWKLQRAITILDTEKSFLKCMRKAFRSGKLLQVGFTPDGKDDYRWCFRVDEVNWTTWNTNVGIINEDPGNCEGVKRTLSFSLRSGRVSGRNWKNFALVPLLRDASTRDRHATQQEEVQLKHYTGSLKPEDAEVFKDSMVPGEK
T2 sequence (O35433 whole entry R721A): as the sequence (O35433 whole entry) above, with R721A counted along it

In the case of `COc1cc(CNC(=O)CCCC/C=C/C(C)C)ccc1O` [capsaicin], in test [1], the “Hill slope nH, capsaicin activation of TRPV1-WT” value amounted to 1. Further, the “Hill slope nH, capsaicin activation of TRPV1-R721A” value in test [2] amounted to 1.

Consider `CCCCCCCC(=O)OC[C@H](COP(=O)(O)O[C@H]1[C@H](O)[C@@H](O)[C@H](OP(=O)(O)O)[C@@H](O)[C@H]1O)OC(=O)CCCCCCC` [diC8-PI(4)P], for which the “Hill slope nH, phosphoinositide activation of TRPV1-WT” value in test [3] is 2. Further, the “Hill slope nH, phosphoinositide activation of TRPV1-R721A” value in test [4] turned out to be 2. In addition, in test [4] (setting [6]), the “decrease in the EC50 for activation produced by the R721A mutation (in words)” value is “more than two orders of magnitude; also recorded: over two orders of magnitude” and the “decrease in the EC50 value, TRPV1-R721A versus TRPV1-WT” value is recorded as 150 fold.

Regarding `CCCCCCCC(=O)OC[C@H](COP(=O)(O)O[C@@H]1[C@H](O)[C@H](O)[C@@H](OP(=O)(O)O)[C@H](OP(=O)(O)O)[C@H]1O)OC(=O)CCCCCCC` [diC8-PI(4,5)P2, phosphoinositide 4,5-bisphosphate], the “Hill slope nH, phosphoinositide activation of TRPV1-WT” value in test [3] was found to be 2. Besides, the “Hill slope nH, phosphoinositide activation of TRPV1-R721A” value in test [4] was found to be 2. Moreover, the “increase in the EC50 value, TRPV1-R721A versus TRPV1-WT” value in test [4] (setting [6]) is listed as 1.3 fold. The “K1/2 of activating effects on TRPV1 in the plasma membrane” value in test [5] is on record as approximately 0.03 mol %.
